Experimental data published in paper PMC10582660 (Clinical and Translational Science, 2023).

How the values were obtained:
OAT3 = molecular target: T1, OAT3 (Homo sapiens, UniProt Q8TCC7); assay: Raloxifene as a substrate for uptake transporters; type: in vitro ADME; settings: raloxifene 1, 10 μM, 2, 20 min, two‐fold cutoff
T1 sequence (Q8TCC7 1-542): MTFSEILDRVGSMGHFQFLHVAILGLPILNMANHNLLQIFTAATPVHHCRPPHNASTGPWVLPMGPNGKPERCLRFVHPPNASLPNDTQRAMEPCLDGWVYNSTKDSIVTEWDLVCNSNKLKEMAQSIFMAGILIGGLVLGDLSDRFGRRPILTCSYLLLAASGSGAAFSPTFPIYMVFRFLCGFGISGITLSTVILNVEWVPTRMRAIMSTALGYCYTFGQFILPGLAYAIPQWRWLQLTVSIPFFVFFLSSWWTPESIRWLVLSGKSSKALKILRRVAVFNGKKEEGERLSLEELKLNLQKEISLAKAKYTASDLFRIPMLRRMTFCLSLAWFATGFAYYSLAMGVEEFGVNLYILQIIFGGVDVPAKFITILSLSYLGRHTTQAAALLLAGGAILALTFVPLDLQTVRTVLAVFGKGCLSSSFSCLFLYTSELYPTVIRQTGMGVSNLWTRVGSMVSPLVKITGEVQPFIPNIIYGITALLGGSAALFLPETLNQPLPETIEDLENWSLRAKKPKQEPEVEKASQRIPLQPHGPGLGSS
How it was run: (§1)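 Uptake of test compound (1 and 10 μM, 2 and 20 min) measured in transporter-expressing HEK293 or MDCKII cells or inside-out membrane vesicles. Run with positive-control probe substrates and inhibitors, plus empty-vector or untransfected control cells. Fold-accumulation relative to control cells judged against a two-fold cutoff for substrate status.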

OCT2 = molecular target: T2, OCT2 (Homo sapiens, UniProt O15244); assay: Raloxifene as a substrate for uptake transporters; type: in vitro ADME; settings: raloxifene 1, 10 μM, 2, 20 min, two‐fold cutoff
T2 sequence (O15244 1-555): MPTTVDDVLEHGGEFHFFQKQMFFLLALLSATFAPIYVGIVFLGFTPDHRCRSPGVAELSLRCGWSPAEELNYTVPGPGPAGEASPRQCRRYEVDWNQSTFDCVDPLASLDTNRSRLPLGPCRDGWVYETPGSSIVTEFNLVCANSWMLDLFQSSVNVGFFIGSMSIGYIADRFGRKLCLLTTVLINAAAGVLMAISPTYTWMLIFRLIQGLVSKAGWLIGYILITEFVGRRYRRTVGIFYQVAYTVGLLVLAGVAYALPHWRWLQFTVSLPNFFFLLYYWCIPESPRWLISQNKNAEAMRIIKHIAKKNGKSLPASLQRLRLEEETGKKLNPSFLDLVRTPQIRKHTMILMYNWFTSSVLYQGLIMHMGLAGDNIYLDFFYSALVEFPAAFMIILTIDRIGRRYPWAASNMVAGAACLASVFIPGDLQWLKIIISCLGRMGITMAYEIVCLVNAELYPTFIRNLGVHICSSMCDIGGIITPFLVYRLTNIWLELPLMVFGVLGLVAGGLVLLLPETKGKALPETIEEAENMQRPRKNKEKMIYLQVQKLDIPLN
How it was run: as §1

[1] = Follow-up exploratory clinical study: plasma pharmacokinetics; type: in vivo, human; settings: for Cmax / Tmax / AUC(0-t): both, human, plasma, oral; for AUC(0-t): AUC0–48h, geometric mean (CV%)
How it was run: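 Six healthy adults (3 male, 3 female) in sequential arms ≥7 days apart: oral test compound with water, then with acute brewed green tea, then tea alone. Plasma sampled 0–48 h at the main-study times. Analysed by UHPLC–MS/MS for parent and glucuronides. […] Green tea/baseline ratios on log-transformed data, paired two-tailed t-test.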

OAT1 = molecular target: T3, OAT1 (Homo sapiens, UniProt Q4U2R8); assay: Raloxifene as a substrate for uptake transporters; type: in vitro ADME; settings: raloxifene 1, 10 μM, 2, 20 min, two‐fold cutoff
T3 sequence (Q4U2R8 1-563): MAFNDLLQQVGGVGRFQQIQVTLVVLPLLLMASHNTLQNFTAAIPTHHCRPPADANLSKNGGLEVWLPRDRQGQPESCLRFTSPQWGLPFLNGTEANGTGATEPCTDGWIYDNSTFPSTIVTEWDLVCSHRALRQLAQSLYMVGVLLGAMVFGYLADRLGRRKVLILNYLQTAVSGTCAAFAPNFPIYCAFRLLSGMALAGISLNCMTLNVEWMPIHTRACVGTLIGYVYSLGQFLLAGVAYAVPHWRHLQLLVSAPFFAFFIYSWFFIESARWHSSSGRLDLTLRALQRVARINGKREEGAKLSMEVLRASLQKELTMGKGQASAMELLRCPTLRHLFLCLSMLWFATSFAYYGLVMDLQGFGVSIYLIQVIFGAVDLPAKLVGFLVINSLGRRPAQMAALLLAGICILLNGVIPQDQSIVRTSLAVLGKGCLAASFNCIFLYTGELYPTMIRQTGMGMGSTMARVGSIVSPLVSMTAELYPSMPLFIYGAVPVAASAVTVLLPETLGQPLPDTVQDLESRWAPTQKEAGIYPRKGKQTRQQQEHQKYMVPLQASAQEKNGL
How it was run: as §1

NTCP = molecular target: T4, NTCP (Homo sapiens, UniProt Q14973); assay: Raloxifene as a substrate for uptake transporters; type: in vitro ADME; settings: raloxifene 1, 10 μM, 2, 20 min, two‐fold cutoff
T4 sequence (Q14973 1-349): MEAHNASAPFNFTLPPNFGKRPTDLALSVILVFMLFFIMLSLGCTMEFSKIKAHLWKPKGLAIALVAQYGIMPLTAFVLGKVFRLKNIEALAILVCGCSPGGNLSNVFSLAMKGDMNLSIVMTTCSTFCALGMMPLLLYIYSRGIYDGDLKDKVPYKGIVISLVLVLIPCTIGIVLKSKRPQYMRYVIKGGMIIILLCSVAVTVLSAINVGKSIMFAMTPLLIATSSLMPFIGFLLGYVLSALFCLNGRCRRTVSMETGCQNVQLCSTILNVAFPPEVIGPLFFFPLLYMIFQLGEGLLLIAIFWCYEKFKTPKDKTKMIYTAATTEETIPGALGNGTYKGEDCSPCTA
How it was run: as §1

[2] = follow-up study, acute green tea vs baseline

fold‐accumulation (OAT3): 0.75–1.03
fold‐accumulation (OCT2): 0.90–1.15
Cmax [1]: 0.28 nM
Tmax [1]: 1 h
Cmax ([1]; 60 mg): 0.32 nM
Tmax ([1]; 60 mg): 1.25 h
AUC(0-t) ([1]; 60 mg, follow-up study, six healthy adults, baseline): 8.25 nM·h
AUC(0-t) ([1]; follow-up study, acute green tea): 7.46 nM·h
AUC0–48h green tea/baseline ratio (90% CI) [1, 2]: 0.90 (0.77–1.03)
Cmax,1 green tea/baseline ratio (90% CI) [1, 2]: 0.87 (0.72–1.07)
magnitude of the decrease in raloxifene AUC with green tea ([1]; follow‐up study): 10%
fold‐accumulation (OAT1): 0.72–0.91
fold‐accumulation (NTCP): 1.14–1.33
Compound: O=C(c1ccc(OCCN2CCCCC2)cc1)c1c(-c2ccc(O)cc2)sc2cc(O)ccc12 [Raloxifene, raloxifene, reference compound]
